Results gathered from unrelated publications.
Each line is one published result; the experiments were not run side by side.
Rock2: Rho-associated protein kinase 2 (Rock2, Rattus norvegicus, UniProt Q62868)
PTGS2: Prostaglandin G/H synthase 2 (PTGS2, Homo sapiens, UniProt P35354)
SIGMAR1: Sigma non-opioid intracellular receptor 1 (SIGMAR1, Cavia porcellus, UniProt Q60492)
NPY2R: Neuropeptide Y receptor type 2 (NPY2R, Homo sapiens, UniProt P49146)

Nc1ncnc2c1ncn2[C@@H]1O[C@H](CSCCNC(=O)NCc2ccccc2)[C@@H](O)[C@H]1O  inhibition (Protein arginine N-methyltransferase 7 (PRMT7, Homo sapiens, UniProt Q9NVM4); enzyme activity; inhibitor; radiometric; 10 µM): > 75%
CNC(=O)c1cc(Oc2ccc(NC(=O)Nc3ccc(Cl)c(C(F)(F)F)c3)cc2)ccn1  inhibition (Rock2; enzyme activity; inhibitor; 0.3 µM): 17%
O=c1cc(-c2ccc(O)c(O)c2)oc2cc(O)cc(O)c12  inhibition (PTGS2; enzyme activity; inhibitor; 0.49 µg/mL): 45%
COc1ccc(CCC(C)N2CCc3cc(OC)c(OC)cc3C2)cc1 (centres unmarked)  inhibition (SIGMAR1; ligand displacement; radioligand; 0.1 µM): 11%
COc1cc(-c2cc(=O)c3c(O)cc(O)cc3o2)ccc1O  inhibition (PTGS2; enzyme activity; inhibitor; 7.81 µg/mL): 58.6%
CN(C)C1CCN(CC#Cc2nn(C3CCCC3)c3nc(NCc4ccccc4)ncc23)C1 (centres unmarked)  inhibition (Dual specificity tyrosine-phosphorylation-regulated kinase 1A (DYRK1A, Homo sapiens, UniProt Q13627); enzyme activity; inhibitor; FRET; 0.1 µM): 4%
CNC(=O)[C@@]12C[C@@H]1[C@@H](n1cnc3c(NC)nc(C#Cc4ccc(Cl)s4)nc31)[C@H](O)[C@@H]2O  inhibition (SIGMAR1; ligand displacement; radioligand; 10 µM): 60 to 70%
O=C1N=C(N2CCCCN2)S/C1=C\c1ccc(F)cc1O  inhibition (5-hydroxytryptamine receptor 1B (Htr1b, Rattus norvegicus, UniProt P28564); ligand displacement; radioligand; 10 µM): < 10%
O=C(c1ccc(Cl)cc1)N(Cc1ccccc1)C1CCCCC1  inhibition (Muscarinic acetylcholine receptor M3 (CHRM3, Homo sapiens, UniProt P20309); cell-free assay; 10 µM): -7.8%
CCN(Cc1ccccc1C(F)(F)F)C(=O)C1CCN(S(=O)(=O)c2ccc3[nH]ncc3c2)CC1  inhibition (NPY2R; ligand displacement; radioligand; 10 µM): 3%
C=C[C@@]1(C)C=C2CC[C@@H]3[C@](C)(CCC[C@@]3(C)C(=O)O)[C@H]2CC1  inhibition (PTGS2; enzyme activity; inhibitor; 0.49 µg/mL): 7.14%
Cc1ccc(Nc2nccc(N(C)c3ccc4c(C)n(C)nc4c3)n2)cc1S(N)(=O)=O  inhibition (Rock2; enzyme activity; inhibitor; 10 µM): 29%
O=C(c1ccc(F)cc1)N(Cc1ccccc1)C1CCCCC1  inhibition (NPY2R; cell-free assay; 10 µM): -14%
COc1ccc(-c2cc(=O)c3c(O)cc(O[C@@H]4O[C@H](CO)[C@@H](O)[C@H](O)[C@H]4O)cc3o2)cc1O  inhibition (PTGS2; enzyme activity; inhibitor; 7.81 µg/mL): 100%
CC(CN(C)C)C(Oc1cccc2ccccc12)c1cccs1 (centres unmarked)  inhibition (Sigma intracellular receptor 2 (TMEM97, Homo sapiens, UniProt Q5BJF2); ligand displacement; radioligand; 10 µM): -4.5%
O=C(O)c1ccc(O)cc1  inhibition (PTGS2; enzyme activity; inhibitor; 0.98 µg/mL): 32.2%
CCN1CCN(Cc2ccc(NC(=O)c3ccc(C)c(Oc4ccnc5[nH]ccc45)c3)cc2C(F)(F)F)CC1  inhibition (Scaffold protein ILK (ILK, Homo sapiens, UniProt Q13418); target engagement in cells; inhibitor; chemoproteomics; Huh-7; 1 µM): -36.8%
